Source: ChEMBL document CHEMBL2375244 (J Med Chem, 2013)
One block for each compound: values may come before it.

How the values were obtained:
[1] = molecular target: T1, CDK2/Cyclin A2 (Homo sapiens, UniProt P24941); experiment: Inhibition of human CDK2/Cyclin A2 using PKTPKKAKKL as substrate by fluorescence assay; assay type: protein-complex assay
[2] = system: MDA-MB-468; experiment: Cytotoxicity against human MDA-MB-468 cells after 72 hrs by MTT assay; assay type: functional, cell-based; settings: MDA-MB-468, 72 h
Outline: (§1)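 Cells kept in RPMI or DMEM with 10% FBS at 37 °C, 5% CO₂ and allowed to attach overnight; 72 h with increasing inhibitor concentrations; then 1 mg/mL MTT for 3 h, DMSO solubilisation, OD read at 540 nm. Testis lines had culture conditions adapted to them. Dose-response in triplicate, 9 concentrations between 0.02 and 100 μM, averaged.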

[3] = molecular target: T1, CDK2/Cyclin A2; experiment: Inhibition of human CDK2/Cyclin A2 using PKTPKKAKKL as substrate by PK/LDH spectrophotometric analysis; assay type: protein-complex assay
[4] = Cytotoxicity against mouse GC-1 cells after 72 hrs by MTT assay; assay type: functional, cell-based; settings: GC-1, 72 h; outline: as §1
[5] = Cytotoxicity against mouse GC-2 cells after 72 hrs by MTT assay; assay type: functional, cell-based; settings: GC-2, 72 h; outline: as §1
[6] = Cytotoxicity against mouse TM4 cells after 72 hrs by MTT assay; assay type: functional, cell-based; settings: TM4, 72 h; outline: as §1
[7] = system: BT-549; experiment: Cytotoxicity against human BT549 cells after 72 hrs by resazurin/resorufin-based fluorescence assay; assay type: functional, cell-based; settings: BT-549, 72 h
Outline: (§2)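 CellTiter-Blue viability: 1200 cells per well seeded, incubated overnight at 37 °C, 5% CO₂; drugs serially diluted 2:3 in medium, four replicate wells per concentration plus four diluent-only control wells; 72 h exposure; resazurin reduction to resorufin read by fluorescence (579 nm ex/584 nm em). IC50 is the average of three data sets, each using nine concentrations between 0.004 μM and 12.5 μM.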

[8] = system: SK-BR-3; experiment: Cytotoxicity against human SK-BR-3 cells after 72 hrs by resazurin/resorufin-based fluorescence assay; assay type: functional, cell-based; settings: SK-BR-3, 72 h; outline: as §2
[9] = Cytotoxicity against human RPMI18226 cells after 72 hrs by resazurin/resorufin-based fluorescence assay; assay type: functional, cell-based; settings: RPMI18226, 72 h
[10] = Cytotoxicity against human MDA-MB-436 cells after 72 hrs by resazurin/resorufin-based fluorescence assay; assay type: functional, cell-based; settings: MDA-MB-436, 72 h
[11] = system: MDA-MB-231; experiment: Cytotoxicity against human MDA-MB-231 cells after 72 hrs by resazurin/resorufin-based fluorescence assay; assay type: functional, cell-based; settings: MDA-MB-231, 72 h
[12] = system: SW872; experiment: Cytotoxicity against human SW872 cells after 72 hrs by resazurin/resorufin-based fluorescence assay; assay type: functional, cell-based; settings: SW872, 72 h
[13] = system: U-266; experiment: Cytotoxicity against human U266 cells after 72 hrs by resazurin/resorufin-based fluorescence assay; assay type: functional, cell-based; settings: U-266, 72 h
[14] = system: MCF7; experiment: Cytotoxicity against human MCF7 cells after 72 hrs by resazurin/resorufin-based fluorescence assay; assay type: functional, cell-based; settings: MCF7, 72 h
[15] = system: A673; experiment: Cytotoxicity against human A673 cells after 72 hrs by resazurin/resorufin-based fluorescence assay; assay type: functional, cell-based; settings: A673, 72 h
[16] = system: SK-ES1; experiment: Cytotoxicity against human SK-ES-1 cells after 72 hrs by resazurin/resorufin-based fluorescence assay; assay type: functional, cell-based; settings: SK-ES1, 72 h
[17] = system: HOS-TE85; experiment: Cytotoxicity against human MNNG-HOS cells after 72 hrs by resazurin/resorufin-based fluorescence assay; assay type: functional, cell-based; settings: HOS-TE85, 72 h
[18] = system: T47D; experiment: Cytotoxicity against human T47D cells after 72 hrs by resazurin/resorufin-based fluorescence assay; assay type: functional, cell-based
[19] = Cytotoxicity against human NCI-H929 cells after 72 hrs by resazurin/resorufin-based fluorescence assay; assay type: functional, cell-based; settings: NCI-H929, 72 h
[20] = system: SK-UT-1; experiment: Cytotoxicity against human SK-UT-1 cells after 72 hrs by resazurin/resorufin-based fluorescence assay; assay type: functional, cell-based; settings: SK-UT-1, 72 h

Compound: Nc1nc(NC2CCCCC2)sc1C(=O)c1cccnc1
IC50 [1]: 0.38 µM
IC50 [2]: 3.1 µM

Compound: Nc1nc(Nc2ccccc2)sc1C(=O)c1cccnc1
IC50 [4]: 5.9 µM
IC50 [5]: 9.5 µM
IC50 [1]: 0.65 µM
IC50 [6]: 5.5 µM

Compound: Nc1nc(Nc2ccc(S(N)(=O)=O)cc2)sc1C(=O)c1ccc2ccccc2c1
IC50 [7]: > 10 µM
IC50 [8]: 6.1 µM
IC50 [9]: > 10 µM
IC50 [10]: 5.3 µM
IC50 [11]: > 10 µM
IC50 [12]: > 10 µM
IC50 [13]: 7.9 µM
IC50 [14]: 5.9 µM
IC50 [15]: 3.7 µM
IC50 [16]: 4.8 µM
IC50 [17]: 9.7 µM
IC50 [18]: 4.5 µM
IC50 [3]: 82 µM
IC50 [19]: 4.3 µM
IC50 [2]: 5.5 µM

Compound: Nc1nc(Nc2ccc(S(N)(=O)=O)cc2)sc1C(=O)c1ccccc1
IC50 [4]: 17 µM
IC50 [5]: 6.1 µM
IC50 [1]: 0.13 µM
IC50 [6]: 9.1 µM

Compound: CCOC(=O)c1sc(Nc2ccccc2)nc1N
IC50 [3]: > 100 µM

Compound: Nc1nc(Nc2ccc(S(N)(=O)=O)cc2)sc1C(=O)c1ccc(S(N)(=O)=O)cc1
IC50 [7]: > 10 µM
IC50 [8]: > 10 µM
IC50 [9]: > 10 µM
IC50 [10]: > 10 µM
IC50 [11]: > 10 µM
IC50 [20]: > 10 µM
IC50 [12]: > 10 µM
IC50 [13]: 7.2 µM
IC50 [14]: > 10 µM
IC50 [15]: > 10 µM
IC50 [16]: > 10 µM
IC50 [17]: > 10 µM
IC50 [18]: 8.7 µM
IC50 [1]: 0.07 µM
IC50 [19]: > 10 µM

Compound: Nc1nc(NC2CCNCC2)sc1C(=O)c1cccnc1
IC50 [3]: 43 µM

Compound: Nc1nc(Nc2ccccc2)sc1C(=O)c1ccccc1
IC50 [4]: 11 µM
IC50 [5]: 11 µM
IC50 [1]: 0.93 µM
IC50 [6]: 12 µM

Compound: Nc1nc(Nc2ccccc2)sc1C(=O)c1ccc2ccccc2c1
IC50 [3]: > 100 µM

Compound: C=CCNc1nc(N)c(C(=O)c2ccncc2)s1
IC50 [3]: 49 µM

Compound: C=CCNc1nc(N)c(C(=O)C(C)(C)C)s1
IC50 [3]: > 100 µM

Compound: CC(C)Nc1nc(N)c(C(=O)c2cccnc2)s1
IC50 [1]: 0.52 µM

Compound: Nc1nc(Nc2ccccc2)sc1C(=O)c1cc(C(F)(F)F)cc(C(F)(F)F)c1
IC50 [3]: > 100 µM

Compound: Nc1nc(Nc2ccc(S(N)(=O)=O)cc2)sc1C(=O)c1cccc(C(F)(F)F)c1
IC50 [1]: 0.57 µM

Compound: C=CCNc1nc(N)c(C(=O)Nc2cc(C)no2)s1
IC50 [3]: > 100 µM

Compound: CNc1nc(N)c(C(=O)c2ccccc2)s1
IC50 [3]: 95 µM

Compound: Nc1nc(Nc2ccc(C(F)(F)F)cc2)sc1C(=O)c1ccccc1
IC50 [3]: > 100 µM

More lines, in order of falling IC50 [3], values ahead:

IC50 [3]: 41 µM
Compound: C=CCNc1nc(N)c(C(=O)c2ccc([N+](=O)[O-])cc2)s1

IC50 [3]: 35 µM
Compound: C=CCNc1nc(N)c(C(=O)c2ccc(OC)cc2)s1

IC50 [3]: 32 µM
Compound: COC(=O)c1ccccc1C(=O)c1sc(Nc2ccc(S(N)(=O)=O)cc2)nc1N

IC50 [3]: 25 µM
Compound: Nc1nc(Nc2ccc(S(N)(=O)=O)cc2)sc1C(=O)c1cc(C(F)(F)F)cc(C(F)(F)F)c1

IC50 [3]: 17 µM
Compound: CCNc1nc(N)c(C(=O)c2ccccc2)s1

IC50 [3]: 15 µM
Compound: C=C(C)CNc1nc(N)c(C(=O)c2ccccc2)s1

IC50 [3]: 8.9 µM
Compound: CCCNc1nc(N)c(C(=O)c2ccccc2)s1

IC50 [3]: 7.8 µM
Compound: Nc1nc(Nc2cccc(S(N)(=O)=O)c2)sc1C(=O)c1cccnc1

IC50 [3]: 4.8 µM
Compound: Cc1ccccc1C(=O)c1sc(Nc2ccc(S(N)(=O)=O)cc2)nc1N

IC50 [3]: 4 µM
Compound: Nc1nc(Nc2ccc(C(=O)O)cc2)sc1C(=O)c1cccnc1

IC50 [3]: 3.5 µM
Compound: Nc1nc(Nc2ccc(S(N)(=O)=O)cc2)sc1C(=O)C1CCCCC1

IC50 [3]: 3.5 µM
Compound: CC(C)(C)OC(=O)N1CCC(Nc2nc(N)c(C(=O)c3cccnc3)s2)CC1

IC50 [3]: 3.1 µM
Compound: C=CCNc1nc(N)c(C(=O)c2cccnc2)s1

IC50 [3]: 2.9 µM
Compound: C=CCNc1nc(N)c(C(=O)c2cccc([N+](=O)[O-])c2)s1

IC50 [3]: 1.5 µM
Compound: Nc1nc(Nc2ccc(S(N)(=O)=O)cc2)sc1C(=O)c1cccc(O)c1
